pKi: −log10 of the molar value.
Key:
[1] = target: T1, Adenosine receptor A1 (Rattus norvegicus) (UniProt P25099); test: Displacement of [3H]R-PIA from Adenosine A1 receptor from rat brain membranes at 10^-4M; assay type: cell membranes; conditions: Membrane
T1 sequence (whole entry): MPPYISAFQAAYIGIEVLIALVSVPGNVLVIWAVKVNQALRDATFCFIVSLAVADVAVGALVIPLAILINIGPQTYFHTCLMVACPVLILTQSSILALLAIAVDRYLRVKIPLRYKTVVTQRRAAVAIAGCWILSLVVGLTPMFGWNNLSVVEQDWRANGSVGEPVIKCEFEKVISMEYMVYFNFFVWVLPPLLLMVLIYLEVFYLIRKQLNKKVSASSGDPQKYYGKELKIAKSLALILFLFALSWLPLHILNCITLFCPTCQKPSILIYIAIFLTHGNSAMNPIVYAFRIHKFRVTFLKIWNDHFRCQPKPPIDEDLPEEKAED
How it was run: (§1)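 Rat cerebral cortex membranes prepared with adenosine deaminase 3 units/mL, also present in a 30 min preincubation at 30 °C and during radioligand incubation. Nonspecific binding defined with 10 μM 2-chloroadenosine. Compounds dissolved in DMSO, diluted in buffer (≤1% DMSO). Filtration over GF/B filters.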

Adenosine receptor A2a = Adenosine receptor A2a (Rattus norvegicus, UniProt P30543); test: Displacement of [3H]CGS-21680 from Adenosine A2A receptor of rat striatal membranes.; assay type: cell membranes, Membrane
How it was run: (§2)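 Rat striatal membranes prepared with adenosine deaminase 3 units/mL, also present in a 30 min preincubation at 30 °C and during radioligand incubation. Nonspecific binding defined with 20 μM 2-chloroadenosine. Compounds dissolved in DMSO, diluted in buffer (≤1% DMSO). Filtration over GF/B filters. IC50 from at least five competitor concentrations spanning 3 log units, converted to Ki by Cheng-Prusoff; n = 3–6, or % specific binding displaced at 10⁻⁴ M.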

[2] = target: Adenosine receptor A2a (Rattus norvegicus) (UniProt P30543); test: Displacement of [3H]CGS-21680 from Adenosine A2A receptor of rat striatal membranes at 10^-4M; assay type: cell membranes; conditions: Membrane; how it was run: as §2
Adenosine receptor A1 = target: T2, Adenosine receptor A1 (Rattus norvegicus, UniProt P25099); test: (§3) Displacement of [3H]R-PIA from Adenosine A1 receptor of rat brain membranes; assay type: cell membranes, Membrane; how it was run: as §1
T2 sequence (P25099 whole entry): T1 sequence (whole entry)

[3] = target: T1, Adenosine receptor A1 (Rattus norvegicus); test: as §3; assay type: cell membranes; conditions: Membrane; how it was run: as §1

Adenosine receptor A2a (Rattus norvegicus), sequence (P30543 whole entry): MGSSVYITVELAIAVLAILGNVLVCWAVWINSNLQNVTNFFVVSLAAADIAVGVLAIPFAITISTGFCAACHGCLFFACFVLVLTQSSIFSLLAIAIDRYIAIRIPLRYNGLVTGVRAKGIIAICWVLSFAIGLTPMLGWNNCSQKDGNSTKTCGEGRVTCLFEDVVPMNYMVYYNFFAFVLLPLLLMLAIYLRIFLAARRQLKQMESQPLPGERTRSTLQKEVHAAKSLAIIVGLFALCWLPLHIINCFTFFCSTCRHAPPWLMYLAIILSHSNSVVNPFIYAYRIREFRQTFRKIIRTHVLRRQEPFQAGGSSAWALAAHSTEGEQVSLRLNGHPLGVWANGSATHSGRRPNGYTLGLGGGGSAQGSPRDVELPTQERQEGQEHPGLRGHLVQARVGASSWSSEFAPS
Adenosine receptor A2a, sequence (P30543 whole entry): as above

Row | SMILES | Displacement [1] | pKi (Adenosine receptor A2a) | Displacement [2] | pKi (Adenosine receptor A1) | Displacement [3]
1 | CCCOC(=O)c1c(CCSC(C)=O)c(C(=O)SCC)c(CC)[n+](C)c1-c1ccccc1 | 45% | 4.27 | – | – | –
2 | CCCOC(=O)c1c(CCC)c(C(=O)SCC)c(CC)[n+](C)c1-c1ccccc1 | < 10% | – | 25% | – | –
3 | CCCOC(=O)c1c(CCC)c(C(=O)SCCCF)c(CC)[n+](C)c1-c1ccccc1 | < 10% | 5.13 | – | – | –
4 | CCC[n+]1c(CC)c(C(=O)SCC)c(CC)c(C(=O)OCC)c1-c1ccccc1 | – | – | 28% | 4.11 | –
5 | CCCCc1c(C(=O)SCC)c(CC)c(C(=O)OCC)c(-c2ccccc2)[n+]1C | – | 5.22 | – | 4.84 | –
6 | CCOC(=O)c1c(CC)c(C(=O)SCC)c(C2CCC2)[n+](C)c1-c1ccccc1 | – | 4.48 | – | 4.06 | –
7 | CCOC(=O)c1c(CCN2C(=O)c3ccccc3C2=O)c(C(=O)SCC)c(CC)[n+](C)c1-c1ccccc1 | – | 5.67 | – | 5.82 | –
8 | CCOC(=O)c1c(CC)c(C(=O)SCC)c(CC)[n+](C)c1-c1ccccc1 | – | 4.94 | – | 4.50 | –
9 | CCSC(=O)c1c(CC)c(C(=O)OCCF)c(-c2ccccc2)[n+](C)c1CC | 30% | 4.25 | – | – | –
10 | CCOC(=O)c1c(CC)c(C(=O)SCC)c(CC)[n+](CC)c1-c1ccccc1 | – | – | 25% | – | –
11 | CCCOC(=O)c1c(CC)c(C(=O)SCC)c(CC)[n+](C)c1-c1ccccc1 | < 10% | 4.73 | – | – | –
12 | CCOC(=O)c1c(CC)c(C(=O)SCC)c(CC)[n+](C)c1C1CCCC1 | – | 5.11 | – | – | –
13 | CCOC(=O)c1c(CC)c(C(=O)SCC)c(C)[n+](C)c1-c1ccccc1 | 22% | 4.68 | – | – | –
14 | CCCOC(=O)c1c(CCC)c(C(=O)SCC)c(CCOCc2ccccc2)[n+](C)c1-c1ccccc1 | – | 4.92 | – | – | 21%
